Bioassay records: PubChem, Broad Institute
T cruzi growth-1: inhibitors of T. cruzi proliferation; actives 5.9% (n = 77,000); T. cruzi beta-gal in NIH3T3, GalScreen luminescence, 90 h; inhibition, % at 8.34 µM;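 active means mean inhibition above about 93%, with at least 55% of replicates each passing it, limit read from the data, passing the limit was not always enough; inconclusive means only one of those two conditions holds; inactive means neither condition holds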
KDM4C inh: inhibitors of human demethylase GASC-1 KDM4C | Q9H3R0 | GST-KDM4C 2-372, H3K9me3 peptide, LANCE TR-FRET | inhibition, % at 12.5 µM | actives 0.15% (n = 96,000) | AID 720574;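 active means mean replicate inhibition above about 25%, with at least 55% of replicates also reaching it, limit read from the data, passing the limit was not always enough; inconclusive means only one of those two conditions met; inactive means neither condition met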
Target sequence (Q9H3R0 2-372 limits assumed): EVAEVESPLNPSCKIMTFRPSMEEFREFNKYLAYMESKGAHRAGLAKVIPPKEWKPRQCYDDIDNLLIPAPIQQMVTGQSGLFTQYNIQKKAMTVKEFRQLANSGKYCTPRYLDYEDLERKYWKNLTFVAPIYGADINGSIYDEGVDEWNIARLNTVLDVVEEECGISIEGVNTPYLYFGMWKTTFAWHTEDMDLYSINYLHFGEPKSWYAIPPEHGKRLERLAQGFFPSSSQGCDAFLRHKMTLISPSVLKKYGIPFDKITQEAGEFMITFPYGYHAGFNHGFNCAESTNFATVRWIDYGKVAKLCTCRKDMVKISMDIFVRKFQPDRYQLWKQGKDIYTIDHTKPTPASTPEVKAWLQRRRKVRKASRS
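Material: GST-tagged GASC-1 (JMJD2C) catalytic fragment, aa 2-372. Input: enzyme final amount 10 nM. Medium: HEPES buffer, pH 7.5, plus ascorbate. Reagent: H3K9me3 peptide substrate, Fe(II), 2-oxoglutarate. Doses: single dose. Times: reaction 30 min RT, detection step 1 h RT. Measured by: LANCE TR-FRET. Evaluation: Fall in 671/618 emission ratio as inhibition.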
IDH1 mut inh: inhibitors of human IDH1 R132H; O75874; IDH1 R132H reductase, diaphorase/resazurin fluorescence, 60 min; inhibition, % at 10 µM; actives 0.18% (n = 70,000); AID 624101; in the data active means inhibition above about 34%; inconclusive means no clear call, values can overlap the other calls; inactive means below about 11%
T cruzi growth-2: blocks T. cruzi growth in NIH3T3 host cells; T. cruzi beta-gal in NIH3T3, GalScreen luminescence, 90 h; actives 72% (n = 5,600); shares compounds with T cruzi growth-1; inhibition, % at 8.35 µM;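 active means mean replicate inhibition above about 95% and at least 55% of replicates individually reaching it, limit read from the data; inconclusive means only one of the two criteria is met; inactive means neither criterion is met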
T cruzi growth-3: Trypanosoma cruzi proliferation inhibition; shares compounds with T cruzi growth-1; T. cruzi beta-gal in NIH3T3, GalScreen luminescence, 90 h; inhibition, % at 2.09 µM; actives 21% (n = 5,600);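 active means mean inhibition above about 95%, with at least 55% of replicates also reaching it, limit read from the data; inconclusive means meets just one of the two conditions; inactive means meets neither condition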
3T3 cytotox: NIH/3T3 (mouse) viability loss; shares compounds with T cruzi growth-1; NIH/3T3 viability, CellTiter-Glo ATP luminescence, 90 h; cytotoxicity (signal decrease), % at 8.35 µM; actives 14% (n = 5,600); AID 651742;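 active means mean signal decrease across replicates above about 35% based on untreated-well scatter, with enough replicates individually passing, limit read from the data; inconclusive means no rule stated though some were filed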
3T3 cytotox 2: kills mouse NIH/3T3 fibroblasts. shares compounds with T cruzi growth-1. NIH/3T3 viability, CellTiter-Glo ATP luminescence, 90 h. inhibition, % at 24.9 µM. actives 56% (n = 5,600). AID 651744;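 active means mean loss of cell viability signal at or above a set limit, and enough replicates individually reaching it; inconclusive means meets only the mean limit or only the replicate share; inactive means meets neither condition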
Numbers stand for hits. The full list was thinned out, with hits kept by preference.

For N#C[C@H]1[C@@H](c2ccccc2)[C@@H](CO)N1S(=O)(=O)c1ccc(-c2ccccc2)cc1 the results were T cruzi growth-1 95.9, KDM4C inh inactive, T cruzi growth-2 101.6, T cruzi growth-3 inactive, 3T3 cytotox inactive and 3T3 cytotox 2 inactive.
For COC1(C(=O)NN)COc2ccccc2O1 (centres undefined) the results were IDH1 mut inh inactive.
`C[C@H]1CN([C@@H](C)CO)C(=O)c2cccc(NC(=O)c3nc4ccccc4s3)c2O[C@@H]1CN(C)Cc1ccc(C(F)(F)F)cc1` gave T cruzi growth-1 inactive and KDM4C inh inactive.
For C[C@H](CO)N1C[C@H](C)[C@@H](CN(C)Cc2ccccc2)OCCCC[C@H](C)Oc2ccc(NS(=O)(=O)c3ccccc3)cc2C1=O the results were T cruzi growth-1 inactive, KDM4C inh inactive and IDH1 mut inh inactive.
Screening C[C@H](CO)N1C[C@H](C)[C@H](CN(C)Cc2ccccc2F)Oc2cc(C3=CCCC3)ccc2S1(=O)=O returned T cruzi growth-1 inactive and KDM4C inh inactive.
COc1ccc(CNC(=O)C[C@H]2C[C@@H]3c4cc(N(C)C)ccc4O[C@@H]3[C@@H](CO)O2)cc1 was read as KDM4C inh inactive.
`CC(C)(C)c1ccccc1NC(=O)c1cccc(Cn2cc(Cl)cn2)c1` gave IDH1 mut inh inactive.
For Cc1ccc(-c2csc3ncnc(SCc4csc(C)n4)c23)cc1 the results were IDH1 mut inh inactive.
Screening C=CCNC1=C2C[C@@H](C)C[C@H](OC)[C@H](O)[C@@H](C)/C=C(\C)[C@H](OC(N)=O)[C@@H](OC)C=C/C=C(/C)C(=O)NC(=CC1=O)C2=O returned IDH1 mut inh inactive.
`CO[C@@H](CN(C)S(=O)(=O)c1cccc(Cl)c1)[C@H](C)CN([C@@H](C)CO)S(=O)(=O)c1cccc(Cl)c1` gave T cruzi growth-1 109.7, KDM4C inh inactive, IDH1 mut inh inactive, T cruzi growth-2 inactive, T cruzi growth-3 inactive, 3T3 cytotox 48.8 and 3T3 cytotox 2 71.7.
For COc1ccccc1CN1C[C@@H](C)[C@H](OC)CN(C)C(=O)c2cc(NC(=O)Nc3ccccc3OC)ccc2OC[C@H]1C the results were T cruzi growth-1 inactive, KDM4C inh inactive and IDH1 mut inh inactive.
Screening COc1ccc(C#Cc2cnc3c(c2)C(=O)N([C@H](C)CO)C[C@H](C)[C@H](CN(C)Cc2cccc(C(F)(F)F)c2)O3)cc1OC returned T cruzi growth-1 127, KDM4C inh inactive, IDH1 mut inh inactive, T cruzi growth-2 107, T cruzi growth-3 inactive, 3T3 cytotox inactive and 3T3 cytotox 2 inactive.
COc1ccc(CN(C)C[C@H]2OCCCC[C@@H](C)Oc3ccc(NC(=O)Nc4cccc5ccccc45)cc3C(=O)N([C@@H](C)CO)C[C@H]2C)cc1 was read as T cruzi growth-1 inactive and KDM4C inh inactive.
For C[C@H](O)C#Cc1ccc2c(c1)O[C@@H](CN(C)Cc1ccc(-c3ccccc3)cc1)[C@H](C)CN([C@H](C)CO)S2(=O)=O the results were T cruzi growth-1 inactive, KDM4C inh inactive and IDH1 mut inh inactive.
For CCCC#Cc1ccc2c(c1)O[C@H](CN(C)Cc1ccccn1)[C@@H](C)CN([C@@H](C)CO)S2(=O)=O the results were T cruzi growth-1 inconclusive, KDM4C inh inactive, IDH1 mut inh inactive, T cruzi growth-2 99, T cruzi growth-3 inconclusive, 3T3 cytotox inactive and 3T3 cytotox 2 103.
For CCCNC(=O)N(C)C[C@@H]1Oc2ncc(C#Cc3ccccc3F)cc2C(=O)N([C@H](C)CO)C[C@H]1C the results were T cruzi growth-1 107, KDM4C inh inactive, IDH1 mut inh inactive, T cruzi growth-2 97, T cruzi growth-3 inactive, 3T3 cytotox inactive and 3T3 cytotox 2 43.
C[C@@H]1CN([C@@H](C)CO)C(=O)c2cc(C#CCN(C)C)cnc2O[C@@H]1CN(C)Cc1ccc(C(=O)O)cc1 was read as T cruzi growth-1 109.2, KDM4C inh inactive, IDH1 mut inh inactive, T cruzi growth-2 inconclusive, T cruzi growth-3 inactive, 3T3 cytotox inactive and 3T3 cytotox 2 inactive.
Screening CN(C)C(=O)c1ccc(-c2ccc([C@H]3[C@@H](CO)N4CCCCN(C(=O)C5CC5)C[C@@H]34)cc2)cc1 returned T cruzi growth-1 inactive and KDM4C inh inactive.
`Cc1ccc(S(=O)(=O)N(C)C[C@H]2OCCCC[C@@H](C)Oc3ccc(NC(=O)c4ccccc4)cc3C(=O)N([C@@H](C)CO)C[C@H]2C)cc1` gave T cruzi growth-1 inactive and KDM4C inh inactive.
`N#C[C@@H]1[C@@H](c2ccc(-c3cccc(F)c3)cc2)[C@@H](CO)N1S(=O)(=O)c1cccc(F)c1` gave T cruzi growth-1 99, KDM4C inh inactive, T cruzi growth-2 99, T cruzi growth-3 inactive, 3T3 cytotox 39 and 3T3 cytotox 2 66.
`Cc1ccc(S(=O)(=O)N(C)C[C@@H]2OCCCC[C@@H](C)Oc3ccc(NC(=O)Nc4ccccc4)cc3C(=O)N([C@H](C)CO)C[C@H]2C)cc1` gave T cruzi growth-1 109, KDM4C inh inactive, IDH1 mut inh inactive, T cruzi growth-2 109, T cruzi growth-3 108, 3T3 cytotox inactive and 3T3 cytotox 2 inactive.
Screening C[C@H]1CN([C@@H](C)CO)S(=O)(=O)c2ccc(/C=C/c3ccccc3)cc2O[C@H]1CN(C)Cc1cccnc1 returned KDM4C inh inactive.
O=C(/C=C/c1ccccc1)Nc1nnc(CSCc2ccccc2F)s1 was read as IDH1 mut inh inactive.
`C[C@@H]1CN([C@H](C)CO)C(=O)c2cc(NS(=O)(=O)c3ccccc3)ccc2O[C@@H](C)CCCCO[C@@H]1CN(C)C(=O)NC1CCCCC1` gave T cruzi growth-1 inactive and KDM4C inh inactive.
For O=C(Nc1ccc(I)cc1C(=O)NCc1cccnc1)c1ccc(Cl)cc1Cl the results were IDH1 mut inh inactive.
For C[C@H]1CN([C@@H](C)CO)S(=O)(=O)c2ccc(-c3cccc(C#N)c3)cc2O[C@H]1CN(C)C(=O)Nc1cc(F)ccc1F the results were KDM4C inh inactive.
For O=C(C[C@@H]1CC[C@H]2[C@@H](COC[C@@H](O)CN2S(=O)(=O)c2cccc(Cl)c2)O1)Nc1ccccc1 the results were T cruzi growth-1 inactive and KDM4C inh inactive.
`COc1cccc(CNC(=O)c2cc3c(c(-c4cccc(-c5cccc(C#N)c5)c4)n2)[C@H](CCO)N([S@@](=O)C(C)(C)C)C3)c1` gave T cruzi growth-1 inactive, KDM4C inh inactive and IDH1 mut inh inactive.
